# From ChEMBL document CHEMBL1155278, “3,4-Diaryl-isoxazoles and -imidazoles as potent dual inhibitors of p38alpha mitogen activated protein kinase and casein kinase 1delta” (J Med Chem, 2009)
# Tests used:
# [1] = target: Serine/threonine-protein kinase N2 (Homo sapiens) (UniProt Q16513); test: Inhibition of PRK2 assessed as residual activity at 10 uM by Cherenkov counting relative to control in presence of 5 uM ATP
# Method in brief: (§1)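 Single-concentration profiling at 10 μM in a 78-kinase panel. Kinase activity is expressed as a percentage of control assays run without compound.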
# [2] = target: MAP kinase-activated protein kinase 2 (Homo sapiens) (UniProt P49137); test: Inhibition of MAPKAPK2 assessed as residual activity at 10 uM by Cherenkov counting relative to control in presence of 20 uM ATP
# Chain of MAP kinase-activated protein kinase 2 (Homo sapiens) (P49137 whole entry, looked up): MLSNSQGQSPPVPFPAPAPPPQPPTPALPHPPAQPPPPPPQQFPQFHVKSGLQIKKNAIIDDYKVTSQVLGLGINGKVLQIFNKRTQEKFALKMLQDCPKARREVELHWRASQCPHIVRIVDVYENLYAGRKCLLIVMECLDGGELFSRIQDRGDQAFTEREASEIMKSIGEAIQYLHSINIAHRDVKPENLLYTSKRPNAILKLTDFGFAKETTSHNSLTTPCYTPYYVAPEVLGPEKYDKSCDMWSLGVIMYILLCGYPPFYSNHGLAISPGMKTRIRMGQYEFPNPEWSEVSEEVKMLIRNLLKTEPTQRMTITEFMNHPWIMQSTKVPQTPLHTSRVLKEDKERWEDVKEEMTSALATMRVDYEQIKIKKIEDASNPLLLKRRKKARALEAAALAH
# [3] = target: MAP kinase-activated protein kinase 3 (Homo sapiens) (UniProt Q16644); test: Inhibition of MAPKAPK3 assessed as residual activity at 10 uM by Cherenkov counting relative to control
# Chain of MAP kinase-activated protein kinase 3 (Homo sapiens) (Q16644 whole entry, looked up): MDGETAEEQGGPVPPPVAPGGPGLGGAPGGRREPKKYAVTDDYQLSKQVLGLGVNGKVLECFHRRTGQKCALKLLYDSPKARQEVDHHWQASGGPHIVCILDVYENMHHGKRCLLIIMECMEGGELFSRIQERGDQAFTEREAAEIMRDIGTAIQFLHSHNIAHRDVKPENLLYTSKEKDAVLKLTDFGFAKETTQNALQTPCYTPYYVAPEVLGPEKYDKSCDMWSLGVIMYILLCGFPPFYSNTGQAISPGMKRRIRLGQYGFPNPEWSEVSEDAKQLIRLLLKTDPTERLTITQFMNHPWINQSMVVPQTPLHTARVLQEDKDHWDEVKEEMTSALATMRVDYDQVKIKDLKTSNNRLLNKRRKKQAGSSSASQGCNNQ
# [4] = target: Myosin light chain kinase, smooth muscle (Homo sapiens) (UniProt Q15746); test: Inhibition of smooth muscle MLCK assessed as residual activity at 10 uM by Cherenkov counting relative to control in presence of 50 uM ATP; method in brief: as §1
# [5] = Inhibition of PHK assessed as residual activity at 10 uM by Cherenkov counting relative to control
# [6] = target: Serine/threonine-protein kinase PLK1 (Homo sapiens) (UniProt P53350); test: Inhibition of okadaic acid-induced PLK1 assessed as residual activity at 10 uM by Cherenkov counting relative to control in presence of 5 uM ATP; method in brief: as §1
# Chain of Serine/threonine-protein kinase PLK1 (Homo sapiens) (P53350 whole entry): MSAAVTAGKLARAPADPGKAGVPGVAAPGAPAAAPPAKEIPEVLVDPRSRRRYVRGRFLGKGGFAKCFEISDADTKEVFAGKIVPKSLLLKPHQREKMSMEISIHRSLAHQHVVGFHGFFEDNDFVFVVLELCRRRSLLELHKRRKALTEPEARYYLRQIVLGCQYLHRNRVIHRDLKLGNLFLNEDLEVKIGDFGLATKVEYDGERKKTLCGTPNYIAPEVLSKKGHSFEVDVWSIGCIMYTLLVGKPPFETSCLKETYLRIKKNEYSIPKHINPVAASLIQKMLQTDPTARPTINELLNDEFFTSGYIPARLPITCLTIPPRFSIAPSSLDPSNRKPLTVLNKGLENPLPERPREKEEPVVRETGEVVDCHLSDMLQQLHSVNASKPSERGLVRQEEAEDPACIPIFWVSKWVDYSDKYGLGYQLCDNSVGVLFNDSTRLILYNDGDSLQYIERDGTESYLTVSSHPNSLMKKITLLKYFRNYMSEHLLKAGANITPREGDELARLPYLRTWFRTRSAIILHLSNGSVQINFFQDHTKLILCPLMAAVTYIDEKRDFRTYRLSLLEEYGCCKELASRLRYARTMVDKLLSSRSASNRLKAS
# [7] = target: Serine/threonine-protein kinase pim-2 (Homo sapiens) (UniProt Q9P1W9); test: Inhibition of PIM2 assessed as residual activity at 10 uM by Cherenkov counting relative to control in presence of 5 uM ATP
# Chain of Serine/threonine-protein kinase pim-2 (Homo sapiens) (Q9P1W9 whole entry, looked up): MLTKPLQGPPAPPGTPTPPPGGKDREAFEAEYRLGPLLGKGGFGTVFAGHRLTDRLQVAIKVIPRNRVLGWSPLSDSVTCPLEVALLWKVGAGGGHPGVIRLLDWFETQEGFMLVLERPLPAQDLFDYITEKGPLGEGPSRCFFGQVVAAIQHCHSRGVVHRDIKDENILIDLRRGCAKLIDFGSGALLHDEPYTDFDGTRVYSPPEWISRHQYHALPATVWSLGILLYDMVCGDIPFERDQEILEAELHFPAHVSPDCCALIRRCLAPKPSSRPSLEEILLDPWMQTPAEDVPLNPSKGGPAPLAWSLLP
# [8] = target: Tyrosine-protein kinase Lck (Homo sapiens) (UniProt P06239); test: Inhibition of Lck assessed as residual activity at 10 uM by Cherenkov counting relative to control in presence of 50 uM ATP
# [9] = Inhibition of VEGFR assessed as residual activity at 0.1 uM by Cherenkov counting relative to control in presence of 20 uM ATP
# Method in brief: (§2)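 Single-concentration screen at 0.1 μM in a 76-kinase panel. ATP for each kinase was set near its Km for ATP. Residual activity is given as a percentage of control assays without compound, mean of n = 3 ± SD.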
# [10] = target: Mitogen-activated protein kinase 11 (Homo sapiens) (UniProt Q15759); test: Inhibition of p38beta at 0.1 uM by Cherenkov counting; method in brief: as §2
# [11] = target: Dual specificity mitogen-activated protein kinase kinase 1 (Homo sapiens) (UniProt Q02750); test: Inhibition of MKK1 at 0.1 uM by Cherenkov counting in presence of 5 uM ATP
# Method in brief: (§3)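 Single-concentration selectivity screen at 0.1 μM against a panel of 76 protein kinases. Each kinase was run at an ATP level approximating its Km for ATP. Output is mean residual activity as % of the control assay without compound, n = 3 ± SD.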
# [12] = target: Tyrosine-protein kinase Yes (Homo sapiens) (UniProt P07947); test: Inhibition of YES1 at 0.1 uM by Cherenkov counting in presence of 20 uM ATP; method in brief: as §2
# [13] = target: MAP kinase-interacting serine/threonine-protein kinase 1 (Homo sapiens) (UniProt Q9BUB5); test: Inhibition of MNK1 assessed as residual activity at 0.1 uM by Cherenkov counting relative to control in presence of 50 uM ATP; method in brief: as §3
# Chain of MAP kinase-interacting serine/threonine-protein kinase 1 (Homo sapiens) (Q9BUB5 whole entry, looked up): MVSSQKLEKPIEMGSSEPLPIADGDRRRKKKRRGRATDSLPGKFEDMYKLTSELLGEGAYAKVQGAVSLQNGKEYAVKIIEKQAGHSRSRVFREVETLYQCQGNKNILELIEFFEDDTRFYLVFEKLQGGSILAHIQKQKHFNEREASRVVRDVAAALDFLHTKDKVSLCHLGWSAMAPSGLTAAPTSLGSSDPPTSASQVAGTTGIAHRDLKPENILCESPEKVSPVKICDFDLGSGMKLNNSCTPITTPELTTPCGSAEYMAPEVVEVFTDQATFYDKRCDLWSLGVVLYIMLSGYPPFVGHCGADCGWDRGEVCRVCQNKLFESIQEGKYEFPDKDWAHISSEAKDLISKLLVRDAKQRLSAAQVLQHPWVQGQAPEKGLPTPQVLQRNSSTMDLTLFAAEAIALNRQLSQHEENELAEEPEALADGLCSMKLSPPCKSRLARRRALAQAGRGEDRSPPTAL
# [14] = target: Cyclin-dependent kinase 2/cyclin A (Homo sapiens) (UniProt P24941+P20248+P78396); test: Inhibition of CDK2/cyclin A assessed as residual activity at 0.1 uM by Cherenkov counting relative to control in presence of 20 uM ATP; assay type: protein-complex assay
# Method in brief: (§4)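 Single-concentration screen at 0.1 µM across a panel of 76 protein kinases. Each kinase was run at an ATP concentration approximating its ATP Km. Results are % mean residual activity versus control assays without compound (n = 3 ± SD).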
# [15] = target: Serine/threonine-protein kinase PLK1 (Homo sapiens) (UniProt P53350); test: Inhibition of PLK1 assessed as residual activity at 0.1 uM by Cherenkov counting relative to control in presence of 5 uM ATP; method in brief: as §2
# [16] = target: T1, Dual specificity tyrosine-phosphorylation-regulated kinase 2 (Homo sapiens) (UniProt Q92630); test: Inhibition of DYRK2 assessed as residual activity at 0.1 uM by Cherenkov counting relative to control in presence of 50 uM ATP; method in brief: as §4
# T1 sequence (whole entry): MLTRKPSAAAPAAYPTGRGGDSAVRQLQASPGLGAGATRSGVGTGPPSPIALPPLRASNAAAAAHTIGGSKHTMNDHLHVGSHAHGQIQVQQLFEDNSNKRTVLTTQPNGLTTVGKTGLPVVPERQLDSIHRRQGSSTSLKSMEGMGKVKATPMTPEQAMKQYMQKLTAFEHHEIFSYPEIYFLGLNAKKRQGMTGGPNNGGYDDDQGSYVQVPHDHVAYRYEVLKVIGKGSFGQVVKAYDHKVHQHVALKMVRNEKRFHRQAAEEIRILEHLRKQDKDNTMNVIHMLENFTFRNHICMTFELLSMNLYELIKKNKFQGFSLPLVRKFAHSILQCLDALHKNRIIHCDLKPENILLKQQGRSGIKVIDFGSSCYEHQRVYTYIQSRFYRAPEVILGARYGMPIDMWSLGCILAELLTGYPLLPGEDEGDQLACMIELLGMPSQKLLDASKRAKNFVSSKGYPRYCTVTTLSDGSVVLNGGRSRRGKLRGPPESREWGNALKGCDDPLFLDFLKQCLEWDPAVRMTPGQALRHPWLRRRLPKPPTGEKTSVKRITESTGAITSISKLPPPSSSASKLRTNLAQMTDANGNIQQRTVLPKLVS
# [17] = target: Homeodomain-interacting protein kinase 2 (Homo sapiens) (UniProt Q9H2X6); test: Inhibition of HIPK2 assessed as residual activity at 0.1 uM by Cherenkov counting relative to control in presence of 5 uM ATP; method in brief: as §4
# Chain of Homeodomain-interacting protein kinase 2 (Homo sapiens) (Q9H2X6 whole entry, looked up): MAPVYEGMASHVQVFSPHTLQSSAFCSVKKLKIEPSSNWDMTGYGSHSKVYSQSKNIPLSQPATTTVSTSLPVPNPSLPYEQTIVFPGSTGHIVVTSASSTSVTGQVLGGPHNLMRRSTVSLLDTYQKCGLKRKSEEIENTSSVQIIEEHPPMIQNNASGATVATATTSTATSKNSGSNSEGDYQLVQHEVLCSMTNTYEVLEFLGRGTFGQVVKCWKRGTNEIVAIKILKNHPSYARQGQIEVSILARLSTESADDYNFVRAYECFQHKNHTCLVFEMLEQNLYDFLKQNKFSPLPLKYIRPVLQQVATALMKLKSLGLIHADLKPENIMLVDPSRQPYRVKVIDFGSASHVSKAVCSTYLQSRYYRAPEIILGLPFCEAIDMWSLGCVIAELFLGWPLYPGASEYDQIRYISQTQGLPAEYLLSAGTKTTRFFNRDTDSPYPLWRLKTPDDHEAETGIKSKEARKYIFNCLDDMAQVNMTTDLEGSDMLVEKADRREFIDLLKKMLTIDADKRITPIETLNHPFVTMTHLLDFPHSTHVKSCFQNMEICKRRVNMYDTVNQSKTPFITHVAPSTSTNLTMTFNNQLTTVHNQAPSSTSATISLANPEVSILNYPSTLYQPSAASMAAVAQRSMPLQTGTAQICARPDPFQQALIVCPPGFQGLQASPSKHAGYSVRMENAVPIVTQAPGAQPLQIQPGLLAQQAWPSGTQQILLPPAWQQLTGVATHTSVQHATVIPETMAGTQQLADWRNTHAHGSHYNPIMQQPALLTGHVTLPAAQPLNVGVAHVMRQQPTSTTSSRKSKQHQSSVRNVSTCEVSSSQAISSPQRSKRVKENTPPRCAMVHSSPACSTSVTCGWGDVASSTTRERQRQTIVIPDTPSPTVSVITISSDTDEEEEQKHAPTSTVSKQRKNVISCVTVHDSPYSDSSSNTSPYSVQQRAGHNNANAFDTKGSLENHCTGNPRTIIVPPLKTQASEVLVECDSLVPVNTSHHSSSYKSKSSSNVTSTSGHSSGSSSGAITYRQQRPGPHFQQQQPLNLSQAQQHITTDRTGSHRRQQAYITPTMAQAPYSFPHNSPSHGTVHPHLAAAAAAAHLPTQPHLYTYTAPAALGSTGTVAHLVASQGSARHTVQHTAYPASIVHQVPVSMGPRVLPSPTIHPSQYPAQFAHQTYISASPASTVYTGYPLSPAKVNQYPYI
# [18] = target: Serine/threonine-protein kinase PAK 4 (Homo sapiens) (UniProt O96013); test: Inhibition of PAK4 assessed as residual activity at 0.1 uM by Cherenkov counting relative to control in presence of 5 uM ATP; method in brief: as §3
# Chain of Serine/threonine-protein kinase PAK 4 (Homo sapiens) (O96013 whole entry, looked up): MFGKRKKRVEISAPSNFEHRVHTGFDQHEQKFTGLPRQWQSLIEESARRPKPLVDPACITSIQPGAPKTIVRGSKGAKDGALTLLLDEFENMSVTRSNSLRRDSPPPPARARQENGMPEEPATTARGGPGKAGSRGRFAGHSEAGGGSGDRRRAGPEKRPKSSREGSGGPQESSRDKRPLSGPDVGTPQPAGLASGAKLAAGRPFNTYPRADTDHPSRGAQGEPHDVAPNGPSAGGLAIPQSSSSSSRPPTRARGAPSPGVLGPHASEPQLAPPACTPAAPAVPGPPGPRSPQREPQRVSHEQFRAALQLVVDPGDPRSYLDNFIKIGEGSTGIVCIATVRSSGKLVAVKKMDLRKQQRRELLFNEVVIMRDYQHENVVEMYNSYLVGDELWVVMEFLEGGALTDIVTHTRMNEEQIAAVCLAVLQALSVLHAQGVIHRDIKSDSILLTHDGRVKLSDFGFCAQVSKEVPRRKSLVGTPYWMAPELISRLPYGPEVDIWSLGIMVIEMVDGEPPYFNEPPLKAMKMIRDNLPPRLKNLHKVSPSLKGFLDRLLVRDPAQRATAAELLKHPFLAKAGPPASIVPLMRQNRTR
# [19] = target: Ephrin type-A receptor 2 (Homo sapiens) (UniProt P29317); test: Inhibition of EPHA2 assessed as residual activity at 0.1 uM by Cherenkov counting relative to control in presence of 50 uM ATP; method in brief: as §4
# Chain of Ephrin type-A receptor 2 (Homo sapiens) (P29317 whole entry): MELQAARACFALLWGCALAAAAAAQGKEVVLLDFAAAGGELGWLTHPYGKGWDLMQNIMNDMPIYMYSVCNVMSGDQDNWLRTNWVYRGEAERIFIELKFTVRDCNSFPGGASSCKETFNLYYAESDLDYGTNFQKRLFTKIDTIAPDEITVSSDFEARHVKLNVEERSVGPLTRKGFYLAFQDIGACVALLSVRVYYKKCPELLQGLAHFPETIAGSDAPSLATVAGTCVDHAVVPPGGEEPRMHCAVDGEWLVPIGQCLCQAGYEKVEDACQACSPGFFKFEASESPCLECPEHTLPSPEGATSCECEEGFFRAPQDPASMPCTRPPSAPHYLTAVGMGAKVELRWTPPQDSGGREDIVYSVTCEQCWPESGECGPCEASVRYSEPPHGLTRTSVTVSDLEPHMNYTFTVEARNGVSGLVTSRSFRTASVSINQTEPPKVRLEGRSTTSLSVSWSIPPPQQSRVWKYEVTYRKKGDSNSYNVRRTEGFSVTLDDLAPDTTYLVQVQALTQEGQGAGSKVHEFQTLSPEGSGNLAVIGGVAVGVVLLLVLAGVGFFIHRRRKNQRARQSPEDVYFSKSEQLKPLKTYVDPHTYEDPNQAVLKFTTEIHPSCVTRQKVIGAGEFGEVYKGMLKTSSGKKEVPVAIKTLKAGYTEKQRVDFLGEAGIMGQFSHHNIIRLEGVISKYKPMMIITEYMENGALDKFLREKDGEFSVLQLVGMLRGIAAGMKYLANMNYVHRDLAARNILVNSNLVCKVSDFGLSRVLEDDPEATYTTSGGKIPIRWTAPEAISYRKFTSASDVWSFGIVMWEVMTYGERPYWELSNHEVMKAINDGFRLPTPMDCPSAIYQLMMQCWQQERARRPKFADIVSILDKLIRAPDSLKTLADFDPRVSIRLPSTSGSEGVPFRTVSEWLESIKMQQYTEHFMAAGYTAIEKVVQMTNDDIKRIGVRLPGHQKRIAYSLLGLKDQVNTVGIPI
Compound,Activity [1],Activity [2],Activity [3],Activity [4],Activity [5],Activity [6],Activity [7],Activity [8],Activity [9],inhibition [10],inhibition [11],inhibition [12],Activity [13],Activity [14],Activity [15],Activity [16],Activity [17],Activity [18],Activity [19]
CC(C)c1onc(-c2ccc(F)cc2)c1-c1ccncc1,88%,105%,104%,99%,96%,104%,105%,42%,,,,,,,,,,,
COc1ccc(/C=C/C(=O)Nc2cc(-c3[nH]c([S+](C)[O-])nc3-c3ccc(F)cc3)ccn2)c(OC)c1 (stereo not drawn),,,,,,,,,46%,54%,82%,86%,96%,115%,110%,101%,104%,98%,95%
COc1ccc(/C=C/C(=O)Nc2cc(-c3[nH]c(SC)nc3-c3ccc(F)cc3)ccn2)c(OC)c1,,,,,,,,,33%,83%,73%,76%,91%,112%,97%,82%,94%,81%,97%
CC(C)c1noc(-c2ccc(F)cc2)c1-c1ccncc1,98%,100%,113%,110%,99%,105%,96%,64%,,,,,,,,,,,
